Measurements as given in ChEMBL document CHEMBL1649314, “Experimental murine scedosporiosis: histopathology and azole treatment” (2010).
≈ marks a conversion by molar mass, not a printed value. Calls of active or inactive are those of the source. No cut-off for these calls is given here.

Legend:
Scedosporium boydii [1] = assay: Antifungal activity against Scedosporium boydii FMR 6694 by broth dilution method; format: functional
Scedosporium apiospermum [2] = assay: Antifungal activity against Scedosporium apiospermum CBS 117407 by broth dilution method; format: functional
Scedosporium apiospermum [3] = assay: Antifungal activity against Scedosporium apiospermum IHEM 14464 by broth dilution method; format: functional
[4] = Antifungal activity against Scedosporium aurantiacum CBS 116910 by broth dilution method; format: functional
[5] = Antifungal activity against Scedosporium aurantiacum IHEM 15458 by broth dilution method; format: functional
Scedosporium boydii [6] = assay: Antifungal activity against Scedosporium boydii FMR 6694 infected in immunosuppressed OF1 mouse assessed as prolonged survival of mouse at 10 mg/kg, po BID administered 24 hrs postinfection for 10 days measured after 20 days; format: functional, organism-based; design: dose 10 mg/kg
How it was run: (§1)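 Male OF1 mice, groups of 10, immunosuppressed 1 day before infection with cyclophosphamide 200 mg/kg i.p. plus 5-fluorouracil 150 mg/kg i.v. Infected i.v. via tail vein with 1 × 10^4 CFU in 0.2 ml saline. Oral treatment began 24 h post-challenge for 10 days. Mice checked daily for 20 days. Survival by Kaplan-Meier, compared by log rank test.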

Scedosporium boydii [7] = assay: Antifungal activity against Scedosporium boydii FMR 6694 infected in immunosuppressed OF1 mouse assessed as prolonged survival of mouse at 20 mg/kg, po BID administered 24 hrs postinfection for 10 days measured after 20 days; format: functional, organism-based; design: dose 20 mg/kg; how it was run: as §1
Scedosporium boydii [8] = assay: Antifungal activity against Scedosporium boydii FMR 8627 infected in immunosuppressed OF1 mouse assessed as prolonged survival of mouse at 20 mg/kg, po BID administered 24 hrs postinfection for 10 days measured after 20 days; format: functional, organism-based; design: dose 20 mg/kg
How it was run: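 Male OF1 mice were immunosuppressed 1 day before infection with cyclophosphamide 200 mg/kg i.p. plus 5-fluorouracil 150 mg/kg i.v. They were infected i.v. via a lateral tail vein with 1 × 10^4 CFU/mouse in 0.2 ml saline. Oral dosing was 10 or 20 mg/kg twice daily, or 20 or 40 mg/kg once daily (those mice and controls drank grapefruit juice from day −3). Dosing ran 24 h post-challenge for 10 days; 10 mice/group; observed daily to day 20; Kaplan-Meier with log rank test.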

Scedosporium apiospermum [9] = assay: Antifungal activity against Scedosporium apiospermum CBS 117407 infected in immunosuppressed OF1 mouse assessed as prolonged survival of mouse at 10 mg/kg, po BID administered 24 hrs postinfection for 10 days measured after 20 days; format: functional, organism-based; design: dose 10 mg/kg; how it was run: as §1
Scedosporium apiospermum [10] = assay: Antifungal activity against Scedosporium apiospermum IHEM 14464 infected in immunosuppressed OF1 mouse assessed as prolonged survival of mouse at 10 mg/kg, po BID administered 24 hrs postinfection for 10 days measured after 20 days; format: functional, organism-based; design: dose 10 mg/kg; how it was run: as §1
Scedosporium apiospermum [11] = assay: Antifungal activity against Scedosporium apiospermum IHEM 14464 infected in immunosuppressed OF1 mouse assessed as prolonged survival of mouse at 20 mg/kg, po BID administered 24 hrs postinfection for 10 days measured after 20 days; format: functional, organism-based; design: dose 20 mg/kg; how it was run: as §1
[12] = Antifungal activity against Scedosporium aurantiacum CBS 116910 infected in immunosuppressed OF1 mouse assessed as prolonged survival of mouse at 10 mg/kg, po BID administered 24 hrs postinfection for 10 days measured after 20 days; format: functional, organism-based; design: dose 10 mg/kg; how it was run: as §1
[13] = Antifungal activity against Scedosporium aurantiacum IHEM 15458 infected in immunosuppressed OF1 mouse assessed as prolonged survival of mouse at 20 mg/kg, po BID administered 24 hrs postinfection for 10 days measured after 20 days; format: functional, organism-based; design: dose 20 mg/kg; how it was run: as §1
Scedosporium boydii [14] = assay: Antifungal activity against Scedosporium boydii FMR 6694 infected in immunosuppressed OF1 mouse assessed as reduction in kidney fungal burden at 10 mg/kg, po BID administered 24 hrs postinfection for 10 days measured after 20 days; format: functional, organism-based; design: dose 10 mg/kg
Scedosporium boydii [15] = assay: Antifungal activity against Scedosporium boydii FMR 8627 infected in immunosuppressed OF1 mouse assessed as reduction in kidney fungal burden at 10 mg/kg, po BID administered 24 hrs postinfection for 10 days measured after 20 days; format: functional, organism-based; design: dose 10 mg/kg
Scedosporium apiospermum [16] = assay: Antifungal activity against Scedosporium apiospermum CBS 117407 infected in immunosuppressed OF1 mouse assessed as reduction in kidney fungal burden at 10 mg/kg, po BID administered 24 hrs postinfection for 10 days measured after 20 days; format: functional, organism-based; design: dose 10 mg/kg
Scedosporium apiospermum [17] = assay: Antifungal activity against Scedosporium apiospermum IHEM 14464 infected in immunosuppressed OF1 mouse assessed as reduction in kidney fungal burden at 10 mg/kg, po BID administered 24 hrs postinfection for 10 days measured after 20 days; format: functional, organism-based; design: dose 10 mg/kg
Scedosporium apiospermum [18] = assay: Antifungal activity against Scedosporium apiospermum IHEM 14464 infected in immunosuppressed OF1 mouse assessed as reduction in kidney fungal burden at 20 mg/kg, po BID administered 24 hrs postinfection for 10 days measured after 20 days; format: functional, organism-based; design: dose 20 mg/kg
Scedosporium aurantiacum [19] = assay: Antifungal activity against Scedosporium aurantiacum CBS 116910 infected in immunosuppressed OF1 mouse assessed as reduction in kidney fungal burden at 20 mg/kg, po BID administered 24 hrs postinfection for 10 days measured after 20 days; format: functional, organism-based; design: dose 20 mg/kg
Scedosporium aurantiacum [20] = assay: Antifungal activity against Scedosporium aurantiacum IHEM 15458 infected in immunosuppressed OF1 mouse assessed as reduction in kidney fungal burden at 10 mg/kg, po BID administered 24 hrs postinfection for 10 days measured after 20 days; format: functional, organism-based; design: dose 10 mg/kg
Scedosporium boydii [21] = assay: Antifungal activity against Scedosporium boydii FMR 6694 infected in immunosuppressed OF1 mouse assessed as reduction in brain fungal burden at 20 mg/kg, po BID administered 24 hrs postinfection for 10 days measured after 20 days; format: functional, organism-based; design: dose 20 mg/kg
Scedosporium boydii [22] = assay: Antifungal activity against Scedosporium boydii FMR 6694 infected in immunosuppressed OF1 mouse assessed as reduction in brain fungal burden at 40 mg/kg, po BID administered 24 hrs postinfection for 10 days measured after 20 days; format: functional, organism-based; design: dose 40 mg/kg
Scedosporium boydii [23] = assay: Antifungal activity against Scedosporium boydii FMR 8627 infected in immunosuppressed OF1 mouse assessed as reduction in brain fungal burden at 20 mg/kg, po BID administered 24 hrs postinfection for 10 days measured after 20 days; format: functional, organism-based; design: dose 20 mg/kg
Scedosporium boydii [24] = assay: Antifungal activity against Scedosporium boydii FMR 8627 infected in immunosuppressed OF1 mouse assessed as reduction in brain fungal burden at 40 mg/kg, po BID administered 24 hrs postinfection for 10 days measured after 20 days; format: functional, organism-based; design: dose 40 mg/kg
Scedosporium apiospermum [25] = assay: Antifungal activity against Scedosporium apiospermum CBS 117407 infected in immunosuppressed OF1 mouse assessed as reduction in brain fungal burden at 20 mg/kg, po BID administered 24 hrs postinfection for 10 days measured after 20 days; format: functional, organism-based; design: dose 20 mg/kg
Scedosporium apiospermum [26] = assay: Antifungal activity against Scedosporium apiospermum IHEM 14464 infected in immunosuppressed OF1 mouse assessed as reduction in brain fungal burden at 20 mg/kg, po BID administered 24 hrs postinfection for 10 days measured after 20 days; format: functional, organism-based; design: dose 20 mg/kg
Scedosporium apiospermum [27] = assay: Antifungal activity against Scedosporium apiospermum IHEM 14464 infected in immunosuppressed OF1 mouse assessed as reduction in brain fungal burden at 40 mg/kg, po BID administered 24 hrs postinfection for 10 days measured after 20 days; format: functional, organism-based; design: dose 40 mg/kg
Scedosporium aurantiacum [28] = assay: Antifungal activity against Scedosporium aurantiacum IHEM 15458 infected in immunosuppressed OF1 mouse assessed as reduction in brain fungal burden at 40 mg/kg, po BID administered 24 hrs postinfection for 10 days measured after 20 days; format: functional, organism-based; design: dose 40 mg/kg

Structure (SMILES): CC[C@@H]([C@H](C)O)n1ncn(-c2ccc(N3CCN(c4ccc(OC[C@@H]5CO[C@@](Cn6cncn6)(c6ccc(F)cc6F)C5)cc4)CC3)cc2)c1=O [POSACONAZOLE]
- MIC (Scedosporium boydii [1]): 1 µg/mL (≈ 1.43 µM)
- MIC (Scedosporium apiospermum [2]): 1 µg/mL (≈ 1.43 µM)
- MIC (Scedosporium apiospermum [3]): 0.5 µg/mL (≈ 0.713 µM)
- MIC [4]: 32 µg/mL (≈ 45.7 µM)
- MIC [5]: 2 µg/mL (≈ 2.85 µM)
- Activity (Scedosporium boydii [6]): Active
- Activity (Scedosporium boydii [7]): Active
- Activity (Scedosporium boydii [8]): Active
- Activity (Scedosporium apiospermum [9]): Active
- Activity (Scedosporium apiospermum [10]): Active
- Activity (Scedosporium apiospermum [11]): Active
- Activity [12]: Active
- Activity [13]: Active
- Activity (Scedosporium boydii [14]): inactive
- Activity (Scedosporium boydii [15]): Active
- Activity (Scedosporium apiospermum [16]): Active
- Activity (Scedosporium apiospermum [17]): Active
- Activity (Scedosporium apiospermum [18]): Active
- Activity (Scedosporium aurantiacum [19]): Active
- Activity (Scedosporium aurantiacum [20]): Active
- Activity (Scedosporium boydii [21]): inactive
- Activity (Scedosporium boydii [22]): inactive
- Activity (Scedosporium boydii [23]): Active
- Activity (Scedosporium boydii [24]): Active
- Activity (Scedosporium apiospermum [25]): Active
- Activity (Scedosporium apiospermum [26]): Active
- Activity (Scedosporium apiospermum [27]): Active
- Activity (Scedosporium aurantiacum [28]): Active
